Source: ChEMBL document CHEMBL2331439 (J Med Chem, 2013)
Activity calls are given as the source filed them. The calls are words filed in the database; no cut-off is given here.

What was measured:
[1] = target: Glycogen synthase kinase-3 beta (Homo sapiens) (UniProt P49841); test: Inhibition of recombinant GSK3B (unknown origin) at 5 uM by FRET-based Z'-LYTE assay
Summary of the method: (§1)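 Single-point panel screen at 5 μM in duplicate. ATP is at the apparent Km of each kinase, and the Z'-LYTE FRET peptide substrate is used. Each point has two control wells: a protease control for interference with development and a fluorescence control for interference with the FRET read-out. Values above 100% are treated as maximal inhibition and values below 0% as none.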

[2] = target: Serine/threonine-protein kinase MARK2 (Homo sapiens) (UniProt Q7KZI7); test: Inhibition of recombinant MARK2 (unknown origin) at 5 uM by FRET-based Z'-LYTE assay; summary of the method: as §1
[3] = target: Proto-oncogene tyrosine-protein kinase receptor Ret (Homo sapiens) (UniProt P07949); test: Inhibition of recombinant RET (unknown origin) at 5 uM by FRET-based Z'-LYTE assay
Summary of the method: (§2)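 Z'-LYTE FRET peptide (coumarin/fluorescein) phosphorylation was followed by protease development. Wells included a protease control for interference with development and a fluorescence control for interference with the FRET read. Values above 100% or below 0% were treated as maximal or no inhibition.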

[4] = target: CDK9/cyclin T1 (Homo sapiens) (UniProt O60563+P50750); test: Inhibition of recombinant CDK9/cyclin T1 (unknown origin) at 5 uM after 1 hr by FRET-based adapta assay; type: protein-complex assay
Summary of the method: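 After inhibitor and all reaction components are added, the reaction runs for 1 h. ADP formed by the kinase displaces an antibody-tracer complex, so reduced ADP gives a high TR-FRET signal. Inhibition is calculated against a control.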

[5] = target: T1, Mitogen-activated protein kinase 1 (Homo sapiens, UniProt P28482); test: Inhibition of recombinant MAPK1 (unknown origin) at 5 uM by FRET-based Z'-LYTE assay; summary of the method: as §1
[6] = target: 3-phosphoinositide-dependent protein kinase 1 (Homo sapiens) (UniProt O15530); test: Inhibition of recombinant PDK1 (unknown origin) at 5 uM by FRET-based Z'-LYTE assay; summary of the method: as §1
[7] = target: Fibroblast growth factor receptor 1 (Homo sapiens) (UniProt P11362); test: Inhibition of recombinant FGFR1 (unknown origin) at 5 uM by FRET-based Z'-LYTE assay; summary of the method: as §1
[8] = target: Receptor-type tyrosine-protein kinase FLT3 (Homo sapiens) (UniProt P36888); test: Inhibition of recombinant FLT3 (unknown origin) at 5 uM by FRET-based Z'-LYTE assay; summary of the method: as §1
[9] = target: Ribosomal protein S6 kinase alpha-3 (Homo sapiens) (UniProt P51812); test: Inhibition of recombinant RPS6KA3 (unknown origin) at 5 uM by FRET-based Z'-LYTE assay; summary of the method: as §2
[10] = target: Aurora kinase A (Homo sapiens) (UniProt O14965); test: Inhibition of recombinant AURKA (unknown origin) at 5 uM by FRET-based Z'-LYTE assay; summary of the method: as §1
[11] = target: T2, Ribosomal protein S6 kinase beta-1 (Homo sapiens, UniProt P23443); test: Inhibition of recombinant RPS6KB1 (unknown origin) at 5 uM by FRET-based Z'-LYTE assay; summary of the method: as §2
[12] = target: Serine/threonine-protein kinase Nek1 (Homo sapiens) (UniProt Q96PY6); test: Inhibition of recombinant NEK1 (unknown origin) at 5 uM by FRET-based Z'-LYTE assay; summary of the method: as §1
[13] = target: Mitogen-activated protein kinase 14 (Homo sapiens, UniProt Q16539); test: Inhibition of recombinant MAPK14 (unknown origin) at 5 uM by cascade reaction assay
[14] = target: Inhibitor of nuclear factor kappa-B kinase subunit beta (Homo sapiens) (UniProt O14920); test: Inhibition of recombinant IKBKB (unknown origin) at 5 uM by FRET-based Z'-LYTE assay; summary of the method: as §1
[15] = target: T1, Mitogen-activated protein kinase 1; test: Competitive inhibition of recombinant ERK2 (unknown origin) by FRET-based Z'-LYTE assay
[16] = target: Dual specificity mitogen-activated protein kinase kinase 1 (Homo sapiens, UniProt Q02750); test: Inhibition of recombinant MEK1 (unknown origin) by cascade reaction assay
[17] = target: T2, Ribosomal protein S6 kinase beta-1; test: Inhibition of recombinant RPS6K1 (unknown origin) by FRET-based Z'-LYTE assay
[18] = target: Serine/threonine-protein kinase mTOR (Homo sapiens) (UniProt P42345); test: Inhibition of recombinant FRAP1 (unknown origin) at 5 uM by FRET-based Z'-LYTE assay; summary of the method: as §1
[19] = target: Cyclin-dependent kinase 2/cyclin A (Homo sapiens) (UniProt P24941+P20248+P78396); test: Inhibition of recombinant CDK2/cyclin A (unknown origin) at 5 uM by FRET-based Z'-LYTE assay; type: protein-complex assay; summary of the method: as §1
[20] = target: Mast/stem cell growth factor receptor Kit (Homo sapiens) (UniProt P10721); test: Inhibition of recombinant KIT (unknown origin) at 5 uM by FRET-based Z'-LYTE assay; summary of the method: as §1
[21] = target: Casein kinase II subunit alpha (Homo sapiens) (UniProt P68400); test: Inhibition of recombinant CSNK2A1 (unknown origin) at 5 uM by FRET-based Z'-LYTE assay; summary of the method: as §1
[22] = target: cAMP-dependent protein kinase catalytic subunit alpha (Homo sapiens) (UniProt P17612); test: Inhibition of recombinant PRKACA (unknown origin) at 5 uM by FRET-based Z'-LYTE assay; summary of the method: as §1
[23] = target: Serine/threonine-protein kinase pim-1 (Homo sapiens) (UniProt P11309); test: Inhibition of recombinant PIM1 (unknown origin) at 5 uM by FRET-based Z'-LYTE assay; summary of the method: as §1
[24] = target: Tyrosine-protein kinase Lck (Homo sapiens) (UniProt P06239); test: Inhibition of recombinant LCK (unknown origin) at 5 uM by FRET-based Z'-LYTE assay; summary of the method: as §1
[25] = target: Tyrosine-protein kinase JAK3 (Homo sapiens) (UniProt P52333); test: Inhibition of recombinant JAK3 (unknown origin) at 5 uM by FRET-based Z'-LYTE assay; summary of the method: as §1
[26] = target: Insulin receptor (Homo sapiens) (UniProt P06213); test: Inhibition of recombinant INSR (unknown origin) at 5 uM by FRET-based Z'-LYTE assay; summary of the method: as §1
[27] = target: Serine/threonine-protein kinase PAK 4 (Homo sapiens) (UniProt O96013); test: Inhibition of recombinant PAK4 (unknown origin) at 5 uM by FRET-based Z'-LYTE assay; summary of the method: as §1
[28] = target: MAP kinase-activated protein kinase 2 (Homo sapiens, UniProt P49137); conditions: 5 uM
[29] = target: Vascular endothelial growth factor receptor 2 (Homo sapiens, UniProt P35968); conditions: 5 uM

T1 sequence (P28482 whole entry): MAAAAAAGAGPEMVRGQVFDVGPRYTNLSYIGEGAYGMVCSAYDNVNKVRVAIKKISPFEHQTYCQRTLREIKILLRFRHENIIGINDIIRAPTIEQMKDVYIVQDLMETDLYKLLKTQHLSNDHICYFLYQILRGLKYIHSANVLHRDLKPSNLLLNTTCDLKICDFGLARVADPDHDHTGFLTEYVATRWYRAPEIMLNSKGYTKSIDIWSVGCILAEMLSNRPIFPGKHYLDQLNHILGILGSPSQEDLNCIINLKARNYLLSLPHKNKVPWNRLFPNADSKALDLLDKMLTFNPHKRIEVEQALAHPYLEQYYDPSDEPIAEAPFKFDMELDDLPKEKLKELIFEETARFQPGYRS
Mitogen-activated protein kinase 14, sequence (Q16539 whole entry): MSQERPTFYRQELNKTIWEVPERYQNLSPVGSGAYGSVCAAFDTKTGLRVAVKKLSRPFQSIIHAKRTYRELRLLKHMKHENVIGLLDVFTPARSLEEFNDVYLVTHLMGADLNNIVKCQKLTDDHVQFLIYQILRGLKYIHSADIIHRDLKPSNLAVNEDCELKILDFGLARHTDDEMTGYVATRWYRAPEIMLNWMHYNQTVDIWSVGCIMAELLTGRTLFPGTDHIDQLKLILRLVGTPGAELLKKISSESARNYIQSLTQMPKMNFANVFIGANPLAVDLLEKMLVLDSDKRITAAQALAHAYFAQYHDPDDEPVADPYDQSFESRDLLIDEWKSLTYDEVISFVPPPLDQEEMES
Receptor-type tyrosine-protein kinase FLT3 (Homo sapiens), sequence (P36888 whole entry): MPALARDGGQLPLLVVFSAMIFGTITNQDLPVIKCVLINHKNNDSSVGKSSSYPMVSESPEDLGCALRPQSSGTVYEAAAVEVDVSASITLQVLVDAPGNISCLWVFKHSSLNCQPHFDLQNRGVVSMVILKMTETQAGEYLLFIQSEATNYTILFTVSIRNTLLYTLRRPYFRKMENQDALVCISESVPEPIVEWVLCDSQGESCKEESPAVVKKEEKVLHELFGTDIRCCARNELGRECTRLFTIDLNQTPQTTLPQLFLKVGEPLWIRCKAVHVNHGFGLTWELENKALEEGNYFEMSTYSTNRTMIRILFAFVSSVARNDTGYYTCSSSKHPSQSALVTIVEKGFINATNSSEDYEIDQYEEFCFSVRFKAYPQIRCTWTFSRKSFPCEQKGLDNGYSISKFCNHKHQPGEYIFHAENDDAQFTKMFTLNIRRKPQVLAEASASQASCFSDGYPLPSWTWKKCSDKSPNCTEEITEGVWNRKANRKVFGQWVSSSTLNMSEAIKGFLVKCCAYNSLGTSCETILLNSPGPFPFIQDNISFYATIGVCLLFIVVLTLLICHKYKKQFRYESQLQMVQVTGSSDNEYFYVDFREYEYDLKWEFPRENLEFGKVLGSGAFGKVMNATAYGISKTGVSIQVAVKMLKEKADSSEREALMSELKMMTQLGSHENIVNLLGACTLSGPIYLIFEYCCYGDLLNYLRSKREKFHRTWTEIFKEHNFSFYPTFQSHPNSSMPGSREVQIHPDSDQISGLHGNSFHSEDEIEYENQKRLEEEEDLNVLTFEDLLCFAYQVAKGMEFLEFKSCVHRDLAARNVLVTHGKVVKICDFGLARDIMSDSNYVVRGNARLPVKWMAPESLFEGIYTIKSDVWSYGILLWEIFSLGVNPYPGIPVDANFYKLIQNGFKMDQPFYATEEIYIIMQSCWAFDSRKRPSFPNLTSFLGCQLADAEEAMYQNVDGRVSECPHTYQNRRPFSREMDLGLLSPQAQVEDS
Glycogen synthase kinase-3 beta (Homo sapiens), sequence (P49841 whole entry, looked up): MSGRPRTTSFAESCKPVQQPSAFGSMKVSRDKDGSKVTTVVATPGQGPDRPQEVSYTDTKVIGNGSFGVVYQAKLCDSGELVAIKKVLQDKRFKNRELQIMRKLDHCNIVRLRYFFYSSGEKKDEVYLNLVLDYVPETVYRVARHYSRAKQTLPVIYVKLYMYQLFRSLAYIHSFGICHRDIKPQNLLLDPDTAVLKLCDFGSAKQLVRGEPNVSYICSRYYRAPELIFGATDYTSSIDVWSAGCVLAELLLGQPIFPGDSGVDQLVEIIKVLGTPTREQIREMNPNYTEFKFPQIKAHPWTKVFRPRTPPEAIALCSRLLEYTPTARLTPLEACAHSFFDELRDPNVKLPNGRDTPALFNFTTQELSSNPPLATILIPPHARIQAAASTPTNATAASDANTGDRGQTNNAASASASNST
Aurora kinase A (Homo sapiens), sequence (O14965 whole entry): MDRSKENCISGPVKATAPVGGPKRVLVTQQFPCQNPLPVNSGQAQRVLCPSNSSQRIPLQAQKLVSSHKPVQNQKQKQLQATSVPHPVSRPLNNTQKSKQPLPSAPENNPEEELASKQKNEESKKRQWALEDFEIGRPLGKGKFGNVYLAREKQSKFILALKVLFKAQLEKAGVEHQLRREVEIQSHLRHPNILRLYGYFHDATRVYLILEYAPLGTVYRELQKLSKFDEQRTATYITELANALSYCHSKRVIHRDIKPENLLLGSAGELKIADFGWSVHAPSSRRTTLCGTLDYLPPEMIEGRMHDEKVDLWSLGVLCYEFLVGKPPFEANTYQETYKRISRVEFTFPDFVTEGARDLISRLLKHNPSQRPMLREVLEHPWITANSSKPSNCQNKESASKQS
3-phosphoinositide-dependent protein kinase 1 (Homo sapiens), sequence (O15530 whole entry): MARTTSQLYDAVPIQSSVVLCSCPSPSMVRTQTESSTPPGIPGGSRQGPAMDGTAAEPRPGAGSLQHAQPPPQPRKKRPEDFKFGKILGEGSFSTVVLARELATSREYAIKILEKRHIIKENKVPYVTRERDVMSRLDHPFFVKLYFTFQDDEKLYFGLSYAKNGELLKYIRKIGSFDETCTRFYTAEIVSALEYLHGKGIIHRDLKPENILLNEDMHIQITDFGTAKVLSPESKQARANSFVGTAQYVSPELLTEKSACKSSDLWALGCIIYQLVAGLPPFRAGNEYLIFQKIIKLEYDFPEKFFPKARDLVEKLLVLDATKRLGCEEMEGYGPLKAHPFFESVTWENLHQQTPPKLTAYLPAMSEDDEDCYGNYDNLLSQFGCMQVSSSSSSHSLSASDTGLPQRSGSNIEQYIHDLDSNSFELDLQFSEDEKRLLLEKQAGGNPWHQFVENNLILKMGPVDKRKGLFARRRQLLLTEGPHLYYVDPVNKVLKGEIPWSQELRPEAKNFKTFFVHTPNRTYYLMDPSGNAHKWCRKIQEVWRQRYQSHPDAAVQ
Fibroblast growth factor receptor 1 (Homo sapiens), sequence (P11362 22-822 limits assumed): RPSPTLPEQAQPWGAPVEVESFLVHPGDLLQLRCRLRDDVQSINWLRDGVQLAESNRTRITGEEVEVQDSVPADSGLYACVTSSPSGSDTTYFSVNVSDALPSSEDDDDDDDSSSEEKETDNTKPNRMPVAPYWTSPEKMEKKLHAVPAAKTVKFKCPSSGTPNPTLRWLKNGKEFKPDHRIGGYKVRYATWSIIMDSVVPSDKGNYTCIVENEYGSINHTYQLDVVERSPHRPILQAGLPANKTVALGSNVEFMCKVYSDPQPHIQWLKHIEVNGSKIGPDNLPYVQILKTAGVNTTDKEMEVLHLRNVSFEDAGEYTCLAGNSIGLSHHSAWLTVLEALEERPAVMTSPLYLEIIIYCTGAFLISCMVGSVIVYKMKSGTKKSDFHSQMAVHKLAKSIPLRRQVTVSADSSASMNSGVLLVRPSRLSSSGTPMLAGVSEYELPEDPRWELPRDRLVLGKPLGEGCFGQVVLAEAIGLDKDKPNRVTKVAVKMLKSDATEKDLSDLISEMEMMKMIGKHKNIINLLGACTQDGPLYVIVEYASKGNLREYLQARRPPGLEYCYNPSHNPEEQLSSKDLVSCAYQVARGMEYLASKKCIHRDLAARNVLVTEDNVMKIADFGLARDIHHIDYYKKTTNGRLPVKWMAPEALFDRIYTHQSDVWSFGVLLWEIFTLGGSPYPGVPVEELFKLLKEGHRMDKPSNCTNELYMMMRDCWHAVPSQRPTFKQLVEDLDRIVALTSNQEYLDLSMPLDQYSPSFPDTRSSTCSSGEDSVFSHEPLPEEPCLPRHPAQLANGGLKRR
Casein kinase II subunit alpha (Homo sapiens), sequence (P68400 whole entry, looked up): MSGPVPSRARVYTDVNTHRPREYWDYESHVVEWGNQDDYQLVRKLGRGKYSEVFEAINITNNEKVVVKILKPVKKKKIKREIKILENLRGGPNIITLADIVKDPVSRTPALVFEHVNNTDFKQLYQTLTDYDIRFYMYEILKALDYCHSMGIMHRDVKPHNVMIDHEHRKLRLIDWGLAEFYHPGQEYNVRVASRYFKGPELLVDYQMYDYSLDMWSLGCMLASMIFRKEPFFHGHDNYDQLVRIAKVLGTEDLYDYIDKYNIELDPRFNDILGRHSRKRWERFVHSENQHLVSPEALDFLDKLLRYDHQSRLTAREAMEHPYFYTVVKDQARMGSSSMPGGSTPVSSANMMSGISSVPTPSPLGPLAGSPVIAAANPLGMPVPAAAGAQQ
Serine/threonine-protein kinase PAK 4 (Homo sapiens), sequence (O96013 whole entry, looked up): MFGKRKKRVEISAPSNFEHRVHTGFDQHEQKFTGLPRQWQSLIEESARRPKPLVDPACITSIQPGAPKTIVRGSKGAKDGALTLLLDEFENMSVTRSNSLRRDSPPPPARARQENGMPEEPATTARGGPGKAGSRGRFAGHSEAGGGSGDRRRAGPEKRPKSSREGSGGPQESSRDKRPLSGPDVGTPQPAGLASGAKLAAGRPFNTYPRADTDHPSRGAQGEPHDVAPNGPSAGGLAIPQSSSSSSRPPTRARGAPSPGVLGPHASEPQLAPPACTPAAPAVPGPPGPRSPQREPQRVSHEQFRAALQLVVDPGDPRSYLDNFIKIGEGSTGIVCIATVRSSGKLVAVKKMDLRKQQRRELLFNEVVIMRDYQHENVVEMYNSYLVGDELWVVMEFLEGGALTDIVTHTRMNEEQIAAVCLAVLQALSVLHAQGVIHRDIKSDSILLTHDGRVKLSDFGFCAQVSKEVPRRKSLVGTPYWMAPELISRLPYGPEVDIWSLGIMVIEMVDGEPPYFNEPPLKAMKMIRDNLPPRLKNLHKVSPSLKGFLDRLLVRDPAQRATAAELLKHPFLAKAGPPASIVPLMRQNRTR

With `O=C1/C(=C/c2ccccn2)CNC/C1=C\c1ccccn1` the inhibition [1] was 17%, the inhibition [2] was 22% and the inhibition [3] was 21%. It also gave an inhibition [4] of 26%, an inhibition [5] of 34% and an inhibition [6] of 54%. For the same compound, the inhibition [7] was 66%, the inhibition [8] was 69% and the inhibition [9] was 77%. It also gave an inhibition [10] of 77%, an inhibition [11] of 101% and an inhibition [12] of 102%. For the same compound, the inhibition [13] was 104%, the inhibition [14] was 107% and the inhibition [15] was “Active”. For the same compound, the IC50 [16] was 1.1 µM, the IC50 [17] was 1.4 µM and the inhibition [18] was -5%. For the same compound, the inhibition [19] was 1%, the inhibition [20] was 2% and the inhibition [21] was 5%. For the same compound, the inhibition [22] was 11%, the inhibition [23] was 10% and the inhibition [24] was 13%. The inhibition [25] was 15%, the inhibition [26] was 15% and the inhibition [27] was 18%. The inhibition [28] was 85% and the inhibition [29] was 89%.
